Data published in article PMC10078363 (Journal of Pineal Research, 2022).
Where two headings read alike, the source gives them in different places.

How the values were obtained:
murine Abcg2 [1] = molecular target: T1, murine Abcg2 (Mus musculus, UniProt Q7TMS5); type: in vivo, mice; conditions: 30 min after i.v. melatonin 10 mg/kg
T1 sequence (Q7TMS5 1-657): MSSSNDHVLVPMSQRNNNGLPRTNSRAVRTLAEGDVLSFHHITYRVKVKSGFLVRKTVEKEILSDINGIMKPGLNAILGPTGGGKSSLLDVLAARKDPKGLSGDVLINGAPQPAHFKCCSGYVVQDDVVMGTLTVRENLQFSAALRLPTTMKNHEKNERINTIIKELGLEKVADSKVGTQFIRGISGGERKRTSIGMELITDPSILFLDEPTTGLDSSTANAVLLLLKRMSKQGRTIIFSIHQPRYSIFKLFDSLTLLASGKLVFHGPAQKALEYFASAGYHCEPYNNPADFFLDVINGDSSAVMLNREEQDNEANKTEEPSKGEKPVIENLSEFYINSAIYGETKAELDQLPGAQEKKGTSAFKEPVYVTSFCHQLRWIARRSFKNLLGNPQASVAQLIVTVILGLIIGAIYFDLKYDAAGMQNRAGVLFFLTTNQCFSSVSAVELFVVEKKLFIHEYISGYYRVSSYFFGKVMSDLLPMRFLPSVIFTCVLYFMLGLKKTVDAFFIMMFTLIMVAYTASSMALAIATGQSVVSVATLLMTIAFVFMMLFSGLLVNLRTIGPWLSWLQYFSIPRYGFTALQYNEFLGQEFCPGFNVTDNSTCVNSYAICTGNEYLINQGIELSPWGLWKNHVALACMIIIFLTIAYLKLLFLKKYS

[2] = Transepithelial transport assay in parental MDCK‐II cells; type: in vitro ADME, canine; conditions: dog, with Ko143 1 µM
Procedure, shortened: (§1)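 MDCK-II monolayers, parental or transduced with an ABCG2 variant, in Hanks' balanced salt solution with 25 mM HEPES. Both sides are refreshed with or without Ko143 (1 µM). Test compound (8–10 µM) is added to one side, and the opposite side is sampled at 1, 2, 3 and 4 h. Analysis is by HPLC-UV at 310 nm. Ratio is apically directed % over basolaterally directed % at 4 h; n ≥ 3, mean ± SD.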

murine Abcg2 [3] = molecular target: T1, murine Abcg2; assay: Transepithelial transport assay in MDCK‐II cells transduced with murine Abcg2; type: in vitro ADME; conditions: mAbcg2 MDCK‐II, +Ko143 (1 µM); Mel 10 µM, 6‐SO‐Mel 8 µM, 6‐OH‐Mel 10 µM
Procedure, shortened: as §1

ovine ABCG2 = assay: Transepithelial transport assay in MDCK‐II cells transduced with ovine ABCG2; type: in vitro ADME; conditions: oABCG2 MDCK‐II, +Ko143 (1 µM); Mel 10 µM, 6‐SO‐Mel 8 µM, 6‐OH‐Mel 10 µM
Procedure, shortened: as §1

human ABCG2 = assay: Transepithelial transport assay in MDCK‐II cells transduced with human ABCG2; type: in vitro ADME; conditions: with Ko143 1 µM
Procedure, shortened: as §1

murine Abcg2 [4] = type: in vivo; conditions: male, FVB/N, mouse, plasma, oral, 10 mg/kg body weight, Abcg2−/− male mice, 1 h after oral melatonin 10 mg/kg
Procedure, shortened: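 Male Abcg2−/− and wild-type mice (FVB/N background, n = 8) are dosed orally in the morning with 10 mg/kg melatonin in 10% ethanol/40% PEG/50% saline. Plasma and tissues are taken at 1 h. Samples are precipitated with acetonitrile, then a melatonin-d4 internal standard is added. Analysis is LC-MS/MS on C18 with a water/methanol gradient (1 mM ammonium formate, 0.01% formic acid). Hydroxylated metabolites are reported as arbitrary units. Groups are compared by t-test or Mann–Whitney.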

murine Abcg2 [5] = type: in vivo, mice; conditions: female, FVB/N, mouse, intravenous, 10 mg/kg body weight, Abcg2−/− lactating female mice, 30 min after i.v. melatonin 10 mg/kg
[6] = wild‐type lactating female mice

| Compound | Milk levels (relative abundance) (murine Abcg2 [1]; Abcg2−/− lactating female mice) [arbitrary units] | Milk to plasma ratio (relative abundance) (murine Abcg2 [1]; Abcg2−/− lactating female mice) [arbitrary units] | Fold higher milk concentration/levels in wild‐type compared with Abcg2−/− (murine Abcg2 [1]; lactating female mice) | Fold higher milk to plasma ratio in wild‐type compared with Abcg2−/− (murine Abcg2 [1]; lactating female mice) | Milk levels (relative abundance) (murine Abcg2 [1]; [6]) [arbitrary units] | Milk to plasma ratio (relative abundance) (murine Abcg2 [1]; [6]) [arbitrary units] | efflux ratio at 4 h [2] | Relative efflux transport ratio (basal to apical % / apical to basal %) at 4 h (murine Abcg2 [3]) | Relative efflux transport ratio (basal to apical % / apical to basal %) at 4 h (ovine ABCG2) | efflux ratio at 4 h (human ABCG2) | concentration at 1 h (murine Abcg2 [4]) [ng/mL] | concentration at 30 min (murine Abcg2 [5]; milk, Milk concentration) [ng/mL] | Kp at 30 min (murine Abcg2 [5]; milk, Milk to plasma ratio) | concentration at 30 min (murine Abcg2 [5]; plasma, Plasma concentration) [ng/mL] |
| --- | --- | --- | --- | --- | --- | --- | --- | --- | --- | --- | --- | --- | --- | --- |
| COc1ccc2[nH]c(O)c(CCNC(C)=O)c2c1 [2‐OH‐Mel, 2‐hydroxymelatonin] | 1.42 ± 0.66 | 1.75 ± 0.29 | around twofold | around twofold | 2.90 ± 1.24 | 3.68 ± 1.34 | – | – | – | – | – | – | – | – |
| COc1ccc2[nH]cc(CCNC(C)=O)c2c1 [melatonin] | – | – | almost twofold | – | – | – | 1.05 ± 0.06 | 1.00 ± 0.06 | 0.99 ± 0.11 | 1.02 ± 0.07 | 9.39 ± 4.59 | 6340 ± 3870 | 0.02 ± 0.01 | 288000 ± 89300 |
